≈ marks a conversion by molar mass, not a printed value. Calls of active or inactive are those of the source. The rule behind the calls is not given here.
Experiments:
Rattus norvegicus [1] = assay: Potency for induction of GPDH (mitochondrial cytochrome C3-phosphoglycerate oxidoreductase) was measured 48 hours after single intramuscular injection relative to […] in liver; format: functional
[2] = Binding affinity to the thyroid hormone receptor was determined in vitro in isolated nuclei of rat liver relative to 3,5,3' triiodothyronine; format: tissue-based
Rattus norvegicus [3] = assay: Potency for induction of GPDH (mitochondrial cytochrome C 3-phosphoglycerate oxidoreductase) was measured 48 hr after single im injection relative to T3 in heart; LM=low maximal response after 2 daily doses of 50 mg/kg; format: functional, organism-based; parameters: dose 50 mg/kg; settings: filed as partial agonist
Rattus norvegicus [4] = assay: Percent increase in oxygen consumption after seven daily doses of test compound given perorally, with concentration of compound at 5.3 mg/kg; format: functional; settings: route oral
Procedure, shortened: (§1)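 Euthyroid rats given seven daily doses, intramuscular or oral, by line; whole-body oxygen consumption measured as percent increase in metabolic rate.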

[5] = system: Thyroid hormone receptor (Rattus norvegicus); assay: Binding affinity to thyroid hormone receptor, relative to 3,5,3' triiodothyronine receptor, in isolated nuclei of heart
Rattus norvegicus [6] = assay: Potency for induction of GPDH (mitochondrial cytochrome C3-phosphoglycerate oxidoreductase) was measured 48 hours after single intramuscular injection relative to T3 in liver; LM is low maximal response after 2 daily doses of 50 mg/kg; format: functional
[7] = target: T1, Thyroid hormone receptor beta (Rattus norvegicus) (UniProt P18113); assay: Binding affinity to the receptor was determined in isolated nuclei of heart in vitro relative to 3,5,3' triiodothyronine receptor
T1 sequence (whole entry): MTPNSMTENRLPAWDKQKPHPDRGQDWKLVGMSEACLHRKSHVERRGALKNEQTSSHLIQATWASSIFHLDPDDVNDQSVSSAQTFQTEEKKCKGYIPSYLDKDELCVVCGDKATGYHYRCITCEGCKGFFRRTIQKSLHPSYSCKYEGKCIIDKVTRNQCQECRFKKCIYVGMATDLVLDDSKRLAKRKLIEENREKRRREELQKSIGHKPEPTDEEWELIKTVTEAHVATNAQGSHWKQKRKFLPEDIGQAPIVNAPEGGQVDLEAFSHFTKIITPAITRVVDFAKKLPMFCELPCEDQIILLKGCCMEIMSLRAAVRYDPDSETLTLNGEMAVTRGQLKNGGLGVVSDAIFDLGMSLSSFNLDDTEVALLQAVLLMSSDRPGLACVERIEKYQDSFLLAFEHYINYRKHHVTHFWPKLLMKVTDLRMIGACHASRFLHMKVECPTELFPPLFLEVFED

[8] = target: T1, Thyroid hormone receptor beta (Rattus norvegicus); assay: Selectivity, ratio of relative ID50 in liver and heart
Procedure, shortened: (§2)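 Liver/heart selectivity in rats, calculated as (relative ID50)liver divided by (relative ID50)heart, from in vivo nuclear binding 1 h after intravenous dosing.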

[9] = target: T1, Thyroid hormone receptor beta (Rattus norvegicus); assay: Binding affinity to the receptor was determined in nuclei of liver In vivo 1 hour after intravenous administration relative to 3,5,3' triiodothyronine receptor; format: organism-based
Rattus norvegicus [10] = assay: Potency for induction of GPDH (mitochondrial cytochrome C3-phosphoglycerate oxidoreductase) was measured 48 hours after single intramuscular injection relative to T3 in heart; format: functional
[11] = target: T1, Thyroid hormone receptor beta (Rattus norvegicus); assay: Binding affinity to the receptor was determined in nuclei of heart in vivo 1 hour after intravenous administration relative to 3,5,3' triiodothyronine receptor
Rattus norvegicus [12] = assay: Percent increase in oxygen consumption in dose-mg/Kgfter seven daily doses of test compound given intramuscularly, at a conc of 3.3 mg/kg; format: functional; settings: route intramuscular; procedure, shortened: as §1
[13] = target: T1, Thyroid hormone receptor beta (Rattus norvegicus); assay: Binding affinity to the receptor was determined in isolated nuclei of heart(In vitro) relative to T3
Rattus norvegicus [14] = assay: Percent increase in oxygen consumption after seven daily doses in mg/kg increase of test compound given perorally; I=inactive after 2 daily doses of 50 mg/kg; format: functional, organism-based; parameters: dose 50 mg/kg; procedure, shortened: as §1
[15] = target: T1, Thyroid hormone receptor beta (Rattus norvegicus); assay: Binding affinity to the receptor was determined in nuclei of liver In vivo 1 hour after intravenous administration relative to T3; format: organism-based
[16] = Selectivity, ratio between relative ID50 in liver and heart; procedure, shortened: as §2
Rattus norvegicus [17] = assay: Potency for induction of GPDH (mitochondrial cytochrome C3-phosphoglycerate oxidoreductase) was measured 48 hr after single im injection relative to T3 in heart; I=inactive after 2 daily doses of 50 mg/kg; format: functional, organism-based; parameters: dose 50 mg/kg
Rattus norvegicus [18] = assay: Potency for induction of GPDH (mitochondrial cytochrome C3-phosphoglycerate oxidoreductase) was measured 48 hours after single intramuscular injection relative to T3 in liver; format: functional
[19] = Partition coefficient at 25 degree Celsius in octanol/aqueous buffer at pH 6.02; format: physicochemical
[20] = Aqueous solubility at 37 degree Celsius at pH 7.38; format: physicochemical
Procedure, shortened: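 Solubility in aqueous medium at 37 °C, pH 7.38; given in units of ×10^5 mol/L.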

[21] = partition coefficient at 25 degree Celsius in octanol/aqueous buffer at pH 6.02; format: physicochemical
Rattus norvegicus [22] = assay: In vivo binding affinity for 3,5,3'' triiodothyronine receptor of heart nuclei 1 hr after intravenous administration; format: organism-based
Rattus norvegicus [23] = assay: Percent increase in oxygen consumption after seven daily doses of test compound given perorally, with concentration of compound at 5 mg/kg; format: functional; settings: route oral; procedure, shortened: as §1
Rattus norvegicus [24] = assay: Percent increase in oxygen consumption after seven daily doses of test compound given intramuscularly, ata conc of 3.3 mg/kg; format: functional; settings: route intramuscular; procedure, shortened: as §1
Rattus norvegicus [25] = assay: In vivo binding affinity for 3,5,3' triiodothyronine receptor of liver nuclei 1 hour after intravenous administration; format: organism-based
Rattus norvegicus [26] = assay: Potency for induction of GPDH (mitochondrial cytochrome C3-phosphoglycerate oxidoreductase) was measured relative to T3 in heart; I=inactive after 2 daily doses of 50 mg/kg; format: functional, organism-based; parameters: dose 50 mg/kg
Rattus norvegicus [27] = assay: Percent increase in oxygen consumption after seven daily oral doses of 5 mg/kg in euthyroid rats
[28] = target: T1, Thyroid hormone receptor beta (Rattus norvegicus); assay: In vivo binding affinity to the receptor was determined in nuclei of heart 1 h after intravenous administration relative to 3,5,3' triiodothyronine receptor
[29] = target: T1, Thyroid hormone receptor beta (Rattus norvegicus); assay: Binding affinity to the receptor was determined in isolated nuclei of liver in vitro relative to 3,5,3' triiodothyronine receptor
Rattus norvegicus [30] = assay: Percent increase in oxygen consumption after seven daily doses of test compound given perorally, with value in braces indicating the concentration of compound at 5 mg/kg; format: functional; settings: route oral; procedure, shortened: as §1
Rattus norvegicus [31] = assay: Percent increase in oxygen consumption after seven daily doses of test compound given intramuscularly, with the concentration of compound at 10 mg/kg; format: functional; settings: route intramuscular; procedure, shortened: as §1
[32] = target: T1, Thyroid hormone receptor beta (Rattus norvegicus); assay: Binding affinity to the receptor was determined in vitro in isolated nuclei of rat liver relative to T3; format: tissue-based
[33] = target: T1, Thyroid hormone receptor beta (Rattus norvegicus); assay: (§3) In vitro binding affinity to the receptor was determined in isolated nuclei of heart relative to T3; format: functional
Rattus norvegicus [34] = assay: Percent increase in oxygen consumption after seven daily doses of test compound given perorally; I=inactive after 2 daily doses of 50 mg/kg; format: functional, organism-based; parameters: dose 50 mg/kg; procedure, shortened: as §1
Rattus norvegicus [35] = assay: Percent increase in oxygen consumption after seven daily doses of test compound given intramuscularly, at a conc of 3.3 mg/kg; format: functional; settings: route intramuscular; procedure, shortened: as §1
Rattus norvegicus [36] = assay: Percent increase in oxygen consumption after seven daily doses of test compound given perorally, with concentration of compound at 0.1 mg/kg; format: functional; settings: route oral; procedure, shortened: as §1
Rattus norvegicus [37] = assay: Percent increase in oxygen consumption after seven daily doses of test compound given intramuscularly, with the concentration of compound at 0.1 mg/kg; format: functional; settings: route intramuscular; procedure, shortened: as §1
Rattus norvegicus [38] = assay: Percent increase in oxygen consumption after seven daily doses of test compound given perorally, with concentration of compound; I=inactive after 2 daily doses of 5o mg/kg; format: functional, organism-based; procedure, shortened: as §1
Rattus norvegicus [39] = assay: Percent increase in oxygen consumption after seven daily doses of test compound given intramuscularly, with concentration of compound at 20 mg/kg; format: functional; settings: route intramuscular; procedure, shortened: as §1
Rattus norvegicus [40] = assay: Percent increase in oxygen consumption after seven daily doses of test compound given perorally; I is inactive after 2 daily doses of 50 mg/kg; format: functional, organism-based; parameters: dose 50 mg/kg; procedure, shortened: as §1
Rattus norvegicus [41] = assay: Percent increase in oxygen consumption after seven daily doses of test compound given perorally, with concentration of compound at 0.04 mg/kg; format: functional; settings: route oral; procedure, shortened: as §1
Rattus norvegicus [42] = assay: Potency for induction of GPDH (mitochondrial cytochrome C 3-phosphoglycerate oxidoreductase) was measured 48 hr after single im injection relative to T3 in liver; LM=low maximal response after 2 daily doses of 50 mg/kg; format: functional, organism-based; parameters: dose 50 mg/kg; settings: filed as partial agonist
Rattus norvegicus [43] = assay: Potency for induction of GPDH was measured 48 hr after single intramuscular injection relative to T3 in lheart; LM=low maximal response after 2 daily doses of 50 mg/kg; format: functional, organism-based; parameters: dose 50 mg/kg; settings: filed as partial agonist
[44] = target: T1, Thyroid hormone receptor beta (Rattus norvegicus); assay: as §3
[45] = target: T1, Thyroid hormone receptor beta (Rattus norvegicus); assay: Binding affinity to the receptor was determined in nuclei of heart in vivo 1 hour after intravenous administration relative to T3; format: organism-based

N[C@@H](Cc1cc(Br)c(Sc2ccc(O)c(Cc3ccc(O)nc3)c2)c(Br)c1)C(=O)O
Relative ED50 (Rattus norvegicus [1]): 14.5
Relative IC50 [2]: 9.8
Relative ED50 (Rattus norvegicus [3]): Partial agonist
Increase (Rattus norvegicus [4]): 16%
Relative IC50 [5]: 10.2

N[C@@H](Cc1cc(I)c(Oc2ccc(O)c(Cc3ccc(F)cc3)c2)c(I)c1)C(=O)O
Relative ED50 (Rattus norvegicus [6]): 5.7
Relative IC50 [7]: 43
Relative IC50 [2]: 60
Ratio [8]: 11.4
Relative ID50 [9]: 98
Relative ED50 (Rattus norvegicus [10]): 3.7
Relative ID50 [11]: 8.6

N[C@@H](Cc1cc(I)c(Oc2ccc(O)c(Cc3ccc(O)nc3)c2)c(I)c1)C(=O)O
Increase (Rattus norvegicus [12]): 19%
Relative IC50 [13]: 2.7
Increase (Rattus norvegicus [14]): inactive
Relative ID50 [15]: 10
Relative IC50 [2]: 2.3
Ratio [16]: 50
Relative ED50 (Rattus norvegicus [17]): inactive
Relative ED50 (Rattus norvegicus [18]): 1.7
logD [19]: 1.01
Relative ID50 [11]: 0.2
solubility [20]: 10 µM (≈ 6.32 µg/mL)

N[C@@H](Cc1cc(Br)c(Oc2ccc(O)c(Cc3ccc(O)nc3)c2)c(Br)c1)C(=O)O
logD [21]: 0.7
Relative ID50 (Rattus norvegicus [22]): 0.3
Increase (Rattus norvegicus [23]): 31%
Increase (Rattus norvegicus [24]): 32%
Relative IC50 [2]: 2
Relative ED50 (Rattus norvegicus [17]): inactive
Relative ID50 (Rattus norvegicus [25]): 23
Relative ED50 (Rattus norvegicus [18]): 6.9
Relative IC50 [5]: 1.8
solubility [20]: 33 µM (≈ 17.8 µg/mL)

O=C(O)CCCc1cc(Br)c(Oc2ccc(O)c(Cc3ccc(O)nc3)c2)c(Br)c1
Relative IC50 [2]: 21.7
Relative ED50 (Rattus norvegicus [18]): 0.69
Relative ED50 (Rattus norvegicus [26]): inactive
Increase (Rattus norvegicus [27]): 19%
Relative ID50 [28]: 0.26
Relative IC50 [29]: 21.7

Cc1cc(CC(N)C(=O)O)cc(C)c1Oc1ccc(O)c(Cc2ccc(O)nc2)c1 (configuration not stated)
Increase (Rattus norvegicus [30]): 18%
Increase (Rattus norvegicus [31]): 28%
Relative IC50 [32]: 0.083
Relative ED50 (Rattus norvegicus [17]): inactive
Relative ED50 (Rattus norvegicus [18]): 1.1
Relative IC50 [33]: 0.14

N[C@@H](Cc1cc(I)c(Sc2ccc(O)c(Cc3ccc(O)nc3)c2)c(I)c1)C(=O)O
% increase O2 consumption (Rattus norvegicus [34]): inactive
Relative IC50 [2]: 14.8
Relative ED50 (Rattus norvegicus [17]): inactive
Increase (Rattus norvegicus [35]): 26%
Relative ED50 (Rattus norvegicus [18]): 16.6
Relative IC50 [5]: 19.4

N[C@@H](Cc1cc(Br)c(Oc2ccc(O)c(Cc3ccc(O)nn3)c2)c(Br)c1)C(=O)O
Increase (Rattus norvegicus [36]): 20%
Relative IC50 [2]: 0.9
Relative ED50 (Rattus norvegicus [18]): 18
Relative ED50 (Rattus norvegicus [10]): <0.1
Increase (Rattus norvegicus [37]): 20%

O=C(O)Cc1cc(Br)c(Oc2ccc(O)c(Cc3ccc(O)nc3)c2)c(Br)c1
% increase O2 consumption (Rattus norvegicus [38]): inactive
Increase (Rattus norvegicus [39]): 21%
Relative IC50 [2]: 3
Relative ED50 (Rattus norvegicus [17]): inactive
Relative ED50 (Rattus norvegicus [18]): 2

N[C@H](Cc1cc(I)c(Oc2ccc(O)c(Cc3ccc(O)nc3)c2)c(I)c1)C(=O)O
% increase O2 consumption (Rattus norvegicus [40]): inactive
Relative IC50 [2]: 1.1
Relative ED50 (Rattus norvegicus [17]): inactive
Relative ED50 (Rattus norvegicus [18]): 1
Relative IC50 [5]: 1.9

N[C@@H](Cc1cc(Cl)c(Oc2ccc(O)c(Cc3ccc(O)nn3)c2)c(Cl)c1)C(=O)O
Relative ED50 (Rattus norvegicus [1]): 25
Increase (Rattus norvegicus [41]): 15%
Relative IC50 [2]: 0.48
Relative ED50 (Rattus norvegicus [3]): Partial agonist
Relative IC50 [5]: 0.8

N[C@@H](Cc1cc(I)c(Oc2ccc(O)c(Cc3ccccc3O)c2)c(I)c1)C(=O)O
Relative ED50 (Rattus norvegicus [42]): Partial agonist
Relative ID50 [15]: 0.024
Relative ED50 (Rattus norvegicus [43]): Partial agonist
Relative IC50 [2]: 0.81
Ratio [16]: 1
Relative ID50 [11]: 0.024

O=C(O)CCc1cc(Br)c(Oc2ccc(O)c(Cc3ccc(O)nc3)c2)c(Br)c1
Relative IC50 [44]: 33.2
Relative ID50 [45]: 4.2
Relative IC50 [32]: 31.6
Relative ED50 (Rattus norvegicus [18]): 2
Relative ED50 (Rattus norvegicus [10]): 0.04
